Data as given in paper PMC3597129 (The Journal of antimicrobial chemotherapy, 2008).
Read-outs that look alike come from different tables or passages of the source.

Columns and labels:
[1] = 2NN study, cited from earlier work
[2] = Population pharmacokinetic model fitted to each study site separately; assay type: in vivo, human; details: split model, 1600/100 mg once daily; for Population predictions CL/F / Population predictions V/F: typical 70 kg male
Method in brief: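 UK sampling: pre-dose to 12 h (24 h if once daily). Thailand: pre-dose to 24 h, 10–15 g fat meal. Plasma from heparinized blood was frozen at −70°C and assayed by HPLC-MS/MS or HPLC-UV. Nonlinear mixed-effects modelling used FO estimation; individual estimates were Bayesian post hoc.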

[3] = healthy volunteers, Phase I studies; cited from earlier work
[4] = for Individual predictions V/F / Population predictions V/F: 1600/100 mg once daily; for Population predictions V/F: typical 70 kg male

## Cc1ccnc2c1NC(=O)c1cccnc1N2C1CC1 [nevirapine]
[1]; South American HIV patients
  higher clearance compared with Thai and South African individuals: ~ 11%
[1]; Western HIV patients
  higher clearance compared with Thai and South African individuals: ~28%

## CC(C)(C)NC(=O)[C@@H]1C[C@@H]2CCCC[C@@H]2CN1C[C@@H](O)[C@H](Cc1ccccc1)NC(=O)[C@H](CC(N)=O)NC(=O)c1ccc2ccccc2n1 [saquinavir]
[2]; Thailand
  Individual predictions CL/F: 22.8 L/h
  Individual predictions V/F: 184.1 L
  Population predictions CL/F: 26.7 L/h
  Population predictions V/F: 245.9 L
[2]; UK
  Individual predictions CL/F: 79.4 L/h
  Individual predictions V/F: 278.8 L
  Population predictions CL/F: 89.0 L/h
  Population predictions V/F: 313.5 L
[2]; Uganda
  Individual predictions CL/F: 59.0 L/h
  Individual predictions V/F: 400.2 L
  Population predictions CL/F: 49.8 L/h
  Population predictions V/F: 421.0 L
[3]
  bioavailability F: 0.039
[4]; both, human, in vivo
  observed trough concentrations below target (MEC 0.1 mg/L), number: 65
[4]; fasted state compared with standardized meal
  decrease in F: ~ 40%
[4]; full model
  D1 (duration of zero-order input): 3.08 h
  IIV CL/F: 41.4%
  IIV D1: 17.8%
  IIV V/F: 41.6%
  IIV lag-time: 46.8%
  IOV CL/F: 57.3%
  IOV V/F: 37.3%
  Lag-time: 0.57 h
  Residual error additive: 0.26 mg/L
  Residual error proportional: 34.3%
[4]; full model, 1000/100 mg bid evening dose
  V/F: 545 L
[4]; full model, 1000/100 mg bid morning dose
  V/F: 324 L
[4]; full model, 1600/100 mg qd
  V/F: 324 L
[4]; full model, 1600/100 mg qd Thailand
  V/F: 379 L
[4]; full model, 1600/100 mg qd Uganda
  V/F: 332 L
[4]; full model, 2000/100 mg qd
  V/F: 324 L
[4]; full model, Thailand
  Individual predictions V/F: 195.4 L
  Population predictions V/F: 371.1 L
[4]; full model, UK
  Individual predictions V/F: 272.9 L
  Population predictions V/F: 317.2 L
[4]; full model, Uganda
  Individual predictions V/F: 521.2 L
  Population predictions V/F: 325.1 L
[4]; high-fat meal (66 g fat) compared with standardized meal
  increase in F: ~ 80%
